Experimental data reported in ChEMBL document CHEMBL3526056, “Characterization of in vitro glucuronidation clearance of a range of drugs in human kidney microsomes: comparison with liver and intestinal glucuronidation and impact of albumin” (Drug Metab Dispos, 2012).

What was measured:
[1] = Clearance in iv dosed human; type: ADME, organism-based; settings: in vivo
[2] = Fraction unbound in human plasma
[3] = Ratio of drug level blood to plasma in human; type: ADME; settings: blood and plasma
Liver microsome [4] = test: Fraction metabolized glucuronidation in human liver microsomes in presence of UDP-glucuronosyltransferase; type: ADME
Liver microsome [5] = test: Fraction metabolized glucuronidation in human liver microsomes in presence of UDP-glucuronosyltransferase and bovine serum albumin; type: ADME
[6] = Glucuronidation clearance in human liver microsomes; type: ADME
[7] = Glucuronidation clearance in human liver microsomes in presence of bovine serum albumin; type: ADME
[8] = Fraction unbound in human liver microsomes at 5 uM after 30 to 60 mins by LC-MS/MS analysis
[9] = Fraction unbound in human kidney microsomes at 5 uM after 30 to 60 mins by LC-MS/MS analysis
[10] = Fraction unbound in human intestinal microsomes at 5 uM after 30 to 60 mins by LC-MS/MS analysis
[11] = Fraction unbound in human kidney microsomes at 5 uM after 30 to 60 mins by LC-MS/MS analysis in presence of 2% bovine serum albumin
Liver microsome [12] = test: Ratio of unbound intrinsic glucuronidation clearance in human liver microsomes in presence of 2% bovine serum albumin to unbound intrinsic glucuronidation clearance in human liver microsomes in absence of bovine serum albumin; type: ADME
Summary of the method: (§1)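 Ratios of mean scaled unbound CLint,UGT (per g tissue) between tissues, or between with and without BSA. Microsomal depletion assays at 1 μM, or 5 μM for propofol, in pH 7.1 phosphate at 37°C, read by LC-MS/MS. Kidney and liver n = 3, intestine n = 1, each in duplicate.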

[13] = Ratio of unbound intrinsic glucuronidation clearance in human kidney microsomes in presence of 2% bovine serum albumin to unbound intrinsic glucuronidation clearance in human kidney microsomes in absence of bovine serum albumin; type: ADME, microsome; summary of the method: as §1
[14] = Ratio of unbound intrinsic glucuronidation clearance in human intestinal microsomes in presence of 2% bovine serum albumin to unbound intrinsic glucuronidation clearance in human intestinal microsomes in absence of bovine serum albumin; type: ADME, Intestine, Microsome; summary of the method: as §1

`CC(C)c1cccc(C(C)C)c1O` [PROPOFOL] showed a clearance [1] of 27.7 mL/min/kg, a fraction unbound [2] of 0.015 and a blood plasma ratio [3] of 0.88. The Drug metabolism (Liver microsome [4]) was 0.14, the Drug metabolism (Liver microsome [5]) was 0.53 and the CLhep predicted [6] was 3.88 mL/min/kg. For the same compound, the CLhep predicted [7] was 14.7 mL/min/kg, the fraction unbound at 5 µM [8] was 0.69 and the fraction unbound at 5 µM [9] was 0.69. For the same compound, the fraction unbound at 5 µM [10] was 0.69, the fraction unbound at 5 µM [11] was 0.25 and the Ratio (Liver microsome [12]) was 1.6. The Ratio [13] was 1.6 and the Ratio [14] was 1.6.
